In ChEMBL document CHEMBL3351809, “New potent antibacterials against Gram-positive multiresistant pathogens: effects of side chain modification and chirality in linezolid-like 1,2,4-oxadiazoles” (Bioorg Med Chem, 2014):
≈ marks a conversion by molar mass, not a printed value.

How the values were obtained:
Staphylococcus aureus [1] = assay: Antibacterial activity against Staphylococcus aureus ATCC 29213 by broth microdilution method; assay type: functional
[2] = Antibacterial activity against Staphylococcus aureus Mu50 ATCC 700699 by broth microdilution method; assay type: functional, Staphylococcus aureus subsp. aureus Mu50
Staphylococcus aureus [3] = assay: Antibacterial activity against methicillin-resistant Staphylococcus aureus MRSA M923 by broth microdilution method; assay type: functional
Staphylococcus aureus [4] = assay: Antibacterial activity against methicillin-resistant Staphylococcus aureus MRSA 433 by broth microdilution method; assay type: functional
Staphylococcus aureus [5] = assay: Antibacterial activity against methicillin-resistant Staphylococcus aureus MRSA F511 by broth microdilution method; assay type: functional
HepG2 [6] = assay: Cytotoxicity against human HepG2 cells at 25 ug/ml after 48 hrs by presto-blue staining-based assay; assay type: cell-based; conditions: hepg2, 48 h
Outline: (§1)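 HepG2 cells were grown in DMEM with 10% heat-inactivated FBS, 2 mM L-glutamine and penicillin/streptomycin. They were seeded at 40,000 cells/cm² on collagen-coated wells and treated two days later with enantiomers at 25–100 µg/ml (in DMSO) for 48 h. PrestoBlue resazurin was read after 1 h at 37 °C as absorbance at 570 nm against 600 nm. Data are mean ± SEM of 3 experiments in triplicate; Student's t test.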

Staphylococcus aureus [7] = assay: Antibacterial activity against linezolid-sensitive methicillin-resistant Staphylococcus aureus by broth microdilution method; assay type: functional
HepG2 [8] = assay: Cytotoxicity against human HepG2 cells at 50 to 100 ug/ml after 48 hrs by presto-blue staining-based assay; assay type: cell-based; conditions: hepg2, 48 h; outline: as §1
[9] = test system: Staphylococcus epidermidis; assay: Antibacterial activity against linezolid-resistant methicillin-resistant Staphylococcus epidermidis by broth microdilution method; assay type: functional
HepG2 [10] = assay: Cytotoxicity against human HepG2 cells at 25 to 100 ug/ml after 48 hrs by presto-blue staining-based assay; assay type: cell-based; conditions: hepg2, 48 h; outline: as §1
HepG2 [11] = assay: Cytotoxicity against human HepG2 cells at 100 ug/ml after 48 hrs by presto-blue staining-based assay; assay type: cell-based; conditions: hepg2, 48 h; outline: as §1

With `C=C1CN(c2ccc(-c3nc(C)no3)cc2)C(=O)O1` the MIC (Staphylococcus aureus [1]) was greater than 50 µg/mL, the MIC [2] was greater than 50 µg/mL and the MIC (Staphylococcus aureus [3]) was greater than 50 µg/mL. For the same compound, the MIC (Staphylococcus aureus [4]) was greater than 50 µg/mL and the MIC (Staphylococcus aureus [5]) was greater than 50 µg/mL.
With `C=C1CN(c2ccc(-c3nc(C)no3)c(F)c2)C(=O)O1` the MIC (Staphylococcus aureus [1]) was greater than 50 µg/mL, the MIC [2] was greater than 50 µg/mL and the MIC (Staphylococcus aureus [3]) was greater than 50 µg/mL. For the same compound, the MIC (Staphylococcus aureus [4]) was greater than 50 µg/mL and the MIC (Staphylococcus aureus [5]) was greater than 50 µg/mL.
In the case of `CNC(=S)NC[C@H]1CN(c2ccc(-c3nc(C)no3)cc2)C(=O)O1`, the Activity (HepG2 [6]) is reported as “Toxic”, the MIC (Staphylococcus aureus [7]) is reported as 0.5 µg/mL (≈ 1.44 µM) and the Activity (HepG2 [8]) is reported as “Non-toxic”. It also gave an MIC [9] of 8 µg/mL (≈ 23 µM).
With `CNC(=S)NC[C@H]1CN(c2ccc(-c3nc(C)no3)c(F)c2)C(=O)O1` the Activity (HepG2 [10]) was “Toxic”.
For `CNC(=S)NC[C@@H]1CN(c2ccc(-c3nc(C)no3)c(F)c2)C(=O)O1`, the Activity (HepG2 [10]) was “Toxic”.
Compound `Cc1noc(-c2ccc(N3CC(CN=C=S)OC3=O)cc2)n1` (racemic) has an MIC (Staphylococcus aureus [1]) greater than 50 µg/mL, an MIC [2] greater than 50 µg/mL and an MIC (Staphylococcus aureus [3]) greater than 50 µg/mL. It also gave an MIC (Staphylococcus aureus [4]) greater than 50 µg/mL and an MIC (Staphylococcus aureus [5]) of 50 µg/mL (≈ 158 µM).
In the case of `Cc1noc(-c2ccc(N3CC(CN=C=S)OC3=O)cc2F)n1` (racemic), the MIC (Staphylococcus aureus [1]) is reported as greater than 50 µg/mL, the MIC [2] is reported as greater than 50 µg/mL and the MIC (Staphylococcus aureus [3]) is reported as greater than 50 µg/mL. It also gave an MIC (Staphylococcus aureus [4]) greater than 50 µg/mL and an MIC (Staphylococcus aureus [5]) greater than 50 µg/mL.
Compound `Cc1noc(-c2ccc(N3CC(CNC(N)=S)OC3=O)cc2)n1` (racemic) has an MIC (Staphylococcus aureus [1]) greater than 50 µg/mL, an MIC [2] greater than 50 µg/mL and an MIC (Staphylococcus aureus [3]) greater than 50 µg/mL. For the same compound, the MIC (Staphylococcus aureus [4]) was greater than 50 µg/mL and the MIC (Staphylococcus aureus [5]) was 50 µg/mL (≈ 150 µM).
Work on `Cc1noc(-c2ccc(N3CC(CNC(N)=S)OC3=O)cc2F)n1` (racemic) yielded an MIC (Staphylococcus aureus [1]) greater than 50 µg/mL, an MIC [2] greater than 50 µg/mL and an MIC (Staphylococcus aureus [3]) greater than 50 µg/mL. The MIC (Staphylococcus aureus [4]) was greater than 50 µg/mL and the MIC (Staphylococcus aureus [5]) was greater than 50 µg/mL.
Compound `CNC(=S)NCC1CN(c2ccc(-c3nc(C)no3)c(F)c2)C(=O)O1` (racemic) has an MIC (Staphylococcus aureus [1]) of 6.25 µg/mL (≈ 17.1 µM), an MIC [2] of 1.6 µg/mL (≈ 4.38 µM) and an MIC (Staphylococcus aureus [3]) of 6.25 µg/mL (≈ 17.1 µM). The MIC (Staphylococcus aureus [4]) was 3.12 µg/mL (≈ 8.55 µM) and the MIC (Staphylococcus aureus [5]) was 6.25 µg/mL (≈ 17.1 µM).
For `CNC(=S)NCC1CN(c2ccc(-c3nc(C)no3)cc2)C(=O)O1` (racemic), the MIC (Staphylococcus aureus [1]) was 6.25 µg/mL (≈ 18 µM), the MIC [2] was 1.6 µg/mL (≈ 4.61 µM) and the MIC (Staphylococcus aureus [3]) was 6.25 µg/mL (≈ 18 µM). For the same compound, the MIC (Staphylococcus aureus [4]) was 3.12 µg/mL (≈ 9 µM) and the MIC (Staphylococcus aureus [5]) was 6.25 µg/mL (≈ 18 µM).
Compound `Cc1noc(-c2ccc(N3CC(Cn4ccnn4)OC3=O)cc2)n1` (racemic) has an MIC (Staphylococcus aureus [1]) of 25 µg/mL (≈ 76.6 µM), an MIC [2] of 3.12 µg/mL (≈ 9.58 µM) and an MIC (Staphylococcus aureus [3]) of 25 µg/mL (≈ 76.6 µM). For the same compound, the MIC (Staphylococcus aureus [4]) was 12.5 µg/mL (≈ 38.3 µM) and the MIC (Staphylococcus aureus [5]) was 12.5 µg/mL (≈ 38.3 µM).
Work on `Cc1noc(-c2ccc(N3CC(Cn4ccnn4)OC3=O)cc2F)n1` (racemic) yielded an MIC (Staphylococcus aureus [1]) of 25 µg/mL (≈ 72.6 µM), an MIC [2] of 1.6 µg/mL (≈ 4.65 µM) and an MIC (Staphylococcus aureus [3]) of 25 µg/mL (≈ 72.6 µM). For the same compound, the MIC (Staphylococcus aureus [4]) was 6.25 µg/mL (≈ 18.2 µM) and the MIC (Staphylococcus aureus [5]) was 12.5 µg/mL (≈ 36.3 µM).
With `CC(=O)NC[C@H]1CN(c2ccc(N3CCOCC3)c(F)c2)C(=O)O1` [LINEZOLID] the MIC (Staphylococcus aureus [3]) was 3.12 µg/mL (≈ 9.26 µM), the Activity (HepG2 [11]) was 20% and the MIC (Staphylococcus aureus [5]) was 3.12 µg/mL (≈ 9.26 µM).
